# ChEMBL document CHEMBL3232830, “Effect of prime-site sequence of retro-inverso-modified HTLV-1 protease inhibitor” (Bioorg Med Chem, 2014)
# Starred links: 1 amine or outer side, 2 acyl side, 3 side chain; linkers in the order of their positions; H or OH if unused. Non-standard residues stand in square brackets, D forms with d. Residues, ends and D or L forms follow the SMILES beside them. *: point of attachment. X1 = CC(C)C[C@H](C(=O)[*:2])[C@H](O)C[C@H]1CCCN1[*:1]; CO = O=C([*:1])[*:2]; NHBn = c1ccc(CN*)cc1
# Molecular target: Protease (Human T-cell leukemia virus type I, UniProt Q82134, C109A/C90A/L40I)
# Assay: (§1) Inhibition of HTLV-1 protease L40I/C90A/C109A mutant using dodecapeptide as substrate by HPLC analysis; call rule not given here
# In short: (§2)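 Synthetic mutant HTLV-1 protease at 5.6 nM, with a dodecapeptide substrate, in 0.5 M sodium acetate pH 5.6 containing 10% glycerol, 10 mM DTT and 4 M NaCl. Loss of substrate during incubation followed by reversed-phase HPLC (C18, 10–40% CH3CN gradient over 30 min in 0.1% TFA). IC50 from a sigmoidal dose–response curve; assay run three times.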
# Sequence of Protease (Human T-cell leukemia virus type I, UniProt Q82134, C109A/C90A/L40I) (Q82134 entry or part of it C109A/C90A/L40I): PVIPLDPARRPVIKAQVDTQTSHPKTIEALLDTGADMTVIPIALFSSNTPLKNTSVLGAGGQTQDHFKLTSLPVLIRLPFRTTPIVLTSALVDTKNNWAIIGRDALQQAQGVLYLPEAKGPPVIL
row,Compound,IC50 [µM]
1,CC[C@@H](C)[C@@H](NC(=O)[C@@H](CC(C)C)[C@H](O)C[C@H]1CCCN1C(=O)OCc1ccccc1)C(=O)N[C@@H](C(=O)N1CCC[C@@H]1C(=O)N1CCC[C@@H]1C(N)=O)C(C)C,380
2,CC[C@@H](C)[C@@H](NC(=O)[C@@H](CC(C)C)[C@H](O)C[C@H]1CCCN1C(=O)CCc1ccccc1)C(=O)N[C@@H](C(=O)N1CCC[C@@H]1C(=O)N1CCC[C@@H]1C(N)=O)C(C)C,160
3,CC[C@@H](C)[C@@H](NC(=O)[C@@H](CC(C)C)[C@H](O)C[C@H]1CCCN1C(=O)CCC(C)C)C(=O)N[C@@H](C(=O)N1CCC[C@@H]1C(=O)N1CCC[C@@H]1C(N)=O)C(C)C,520
4,CC[C@@H](C)[C@@H](NC(=O)[C@@H](CC(C)C)[C@H](O)C[C@H]1CCCN1C(=O)[C@H](NC(=O)[C@H](N)CCC(N)=O)[C@H](C)CC)C(=O)N[C@@H](C(=O)N1CCC[C@@H]1C(=O)N1CCC[C@@H]1C(N)=O)C(C)C,2000
5,CCCC(CCC)C(=O)N1CCC[C@@H]1C[C@@H](O)[C@H](CC(C)C)C(=O)N[C@@H](C(=O)N[C@@H](C(=O)N1CCC[C@@H]1C(=O)N1CCC[C@@H]1C(N)=O)C(C)C)[C@H](C)CC,420
6,CC[C@@H](C)[C@@H](NC(=O)[C@@H](CC(C)C)[C@H](O)C[C@H]1CCCN1C(=O)C(C)(C)C)C(=O)N[C@@H](C(=O)N1CCC[C@@H]1C(=O)N1CCC[C@@H]1C(N)=O)C(C)C,1000
7,CC[C@@H](C)[C@@H](NC(=O)[C@@H](CC(C)C)[C@H](O)C[C@H]1CCCN1C(=O)[C@H](NC(C)=O)[C@H](C)CC)C(=O)N[C@@H](C(=O)N1CCC[C@@H]1C(=O)N1CCC[C@@H]1C(N)=O)C(C)C (Ac-[dI][X1][dI][dV][dP][dP]-NH2),110
8,CC[C@@H](C)[C@@H](NC(=O)[C@@H](CC(C)C)[C@H](O)C[C@H]1CCCN1C(=O)/C=C/c1ccccc1)C(=O)N[C@@H](C(=O)N1CCC[C@@H]1C(=O)N1CCC[C@@H]1C(N)=O)C(C)C,290
9,CC[C@@H](C)[C@@H](N)C(=O)N1CCC[C@@H]1C[C@@H](O)[C@H](CC(C)C)C(=O)N[C@@H](C(=O)N[C@@H](C(=O)N1CCC[C@@H]1C(=O)N1CCC[C@@H]1C(N)=O)C(C)C)[C@H](C)CC,1500
10,CC[C@@H](C)[C@@H](NC(=O)[C@@H](CC(C)C)[C@H](O)C[C@H]1CCCN1C(=O)c1ccccc1)C(=O)N[C@@H](C(=O)N1CCC[C@@H]1C(=O)N1CCC[C@@H]1C(N)=O)C(C)C,1100
11,CC[C@@H](C)[C@@H](NC(=O)[C@@H](CC(C)C)[C@H](O)C[C@H]1CCCN1C(=O)NCc1ccccc1)C(=O)N[C@@H](C(=O)N1CCC[C@@H]1C(=O)N1CCC[C@@H]1C(N)=O)C(C)C ({NHBn-CO}-[X1][dI][dV][dP][dP]-NH2),160

# Molecular target: Protease (Human T-cell leukemia virus type I, UniProt Q82134, L40I/C90A/C109A)
# Assay: as §1
# In short: as §2
# Sequence of Protease (Human T-cell leukemia virus type I, UniProt Q82134, L40I/C90A/C109A) (Q82134 entry or part of it L40I/C90A/C109A): as the sequence (Q82134 entry or part of it C109A/C90A/L40I) above
row,Compound,IC50
1,CC[C@@H](C)[C@@H](NC(=O)[C@@H](CC(C)C)[C@H](O)C[C@H]1CCCN1)C(=O)N[C@@H](C(=O)N1CCC[C@@H]1C(=O)N1CCC[C@@H]1C(N)=O)C(C)C,Not Active
